For 6 compounds, IC50 results are on record in ChEMBL document CHEMBL1136830, “Design and synthesis of dimeric HIV-1 integrase inhibitory peptides” (Bioorg Med Chem Lett, 2003).

Starred links: 1 amine or outer side, 2 acyl side, 3 side chain; linkers in the order of their positions; H or OH if unused. Positions of bridges follow the written chain, without caps; N, C: chain ends. Non-standard residues stand in square brackets, D forms with d. Residues, ends and D or L forms follow the SMILES beside them. Chains are numbered I, II in the order given. X1 = O=C([C@@H](CC[*:3])N[*:1])[*:2]; CH2 = C([*:1])[*:2]

The target in assay [1] is T1, Human immunodeficiency virus type 1 integrase (Human immunodeficiency virus 1, UniProt Q7ZJM1). The assay is described as follows: In vitro inhibitory activity against HIV-1 integrase enzyme 3'-end processing. The method in brief: (§1)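 HIV-1 integrase (500 nM) pre-incubated with peptides for 20 min at room temperature in 50 mM MOPS pH 7.2, 7.5 mM NaCl, 7.5 mM MnCl2, 5% glycerol. The 3'-processing and strand-transfer reactions were then run by an earlier published method with these changes. IC50 values were reported for each step.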

Assay [2] has as its target T1, Human immunodeficiency virus type 1 integrase. As to the kind of experiment: In vitro inhibitory activity against HIV-1 integrase enzyme strand transfer process. The method in brief:
as §1

T1 sequence (Q7ZJM1 whole entry): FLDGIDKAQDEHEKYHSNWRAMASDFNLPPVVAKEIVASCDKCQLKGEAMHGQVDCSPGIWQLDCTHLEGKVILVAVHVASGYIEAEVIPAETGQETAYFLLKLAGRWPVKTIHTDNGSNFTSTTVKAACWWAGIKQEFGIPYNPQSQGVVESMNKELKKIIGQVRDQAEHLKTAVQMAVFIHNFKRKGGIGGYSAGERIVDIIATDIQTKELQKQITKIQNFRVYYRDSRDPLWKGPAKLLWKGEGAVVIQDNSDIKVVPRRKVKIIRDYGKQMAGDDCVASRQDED

The term IC50 denotes the concentration at which inhibition is half-maximal. A high value points to weaker potency. Take H-HCKFWW-NH2: the IC50 in assay [1] stood at 102 µM; in assay [2], 90 µM.
On the same counts, the results for `NCCCC[C@H](NC(=O)[C@H](CSCC[C@@H](NC(=O)[C@@H](N)Cc1c[nH]cn1)C(=O)N[C@@H](CCCCN)C(=O)N[C@@H](Cc1ccccc1)C(=O)N[C@@H](Cc1c[nH]c2ccccc12)C(=O)N[C@@H](Cc1c[nH]c2ccccc12)C(N)=O)NC(=O)[C@@H](N)Cc1c[nH]cn1)C(=O)N[C@@H](Cc1ccccc1)C(=O)N[C@@H](Cc1c[nH]c2ccccc12)C(=O)N[C@@H](Cc1c[nH]c2ccccc12)C(N)=O` (I: H-H[X1]KFWW-NH2 / II: H-HCKFWW-NH2; thioether I:2-II:2) are 77 µM and 87 µM.
With `NCCCC[C@H](NC(=O)[C@@H](CCSCC[C@@H](NC(=O)[C@@H](N)Cc1c[nH]cn1)C(=O)N[C@@H](CCCCN)C(=O)N[C@@H](Cc1ccccc1)C(=O)N[C@@H](Cc1c[nH]c2ccccc12)C(=O)N[C@@H](Cc1c[nH]c2ccccc12)C(N)=O)NC(=O)[C@@H](N)Cc1c[nH]cn1)C(=O)N[C@@H](Cc1ccccc1)C(=O)N[C@@H](Cc1c[nH]c2ccccc12)C(=O)N[C@@H](Cc1c[nH]c2ccccc12)C(N)=O`, the IC50 was 59 µM in assay [1] and 63 µM in assay [2].
On the same counts, the results for `NCCCC[C@H](NC(=O)[C@H](CSCSC[C@H](NC(=O)[C@@H](N)Cc1c[nH]cn1)C(=O)N[C@@H](CCCCN)C(=O)N[C@@H](Cc1ccccc1)C(=O)N[C@@H](Cc1c[nH]c2ccccc12)C(=O)N[C@@H](Cc1c[nH]c2ccccc12)C(N)=O)NC(=O)[C@@H](N)Cc1c[nH]cn1)C(=O)N[C@@H](Cc1ccccc1)C(=O)N[C@@H](Cc1c[nH]c2ccccc12)C(=O)N[C@@H](Cc1c[nH]c2ccccc12)C(N)=O` (I: H-HCKFWW-NH2 / II: H-HCKFWW-NH2; linker I:2-II:2 via CH2) are 5.3 µM and 6.5 µM.
On the same counts, the results for `NCCCC[C@H](NC(=O)[C@H](CSC[C@H](NC(=O)[C@@H](N)Cc1c[nH]cn1)C(=O)N[C@@H](CCCCN)C(=O)N[C@@H](Cc1ccccc1)C(=O)N[C@@H](Cc1c[nH]c2ccccc12)C(=O)N[C@@H](Cc1c[nH]c2ccccc12)C(N)=O)NC(=O)[C@@H](N)Cc1c[nH]cn1)C(=O)N[C@@H](Cc1ccccc1)C(=O)N[C@@H](Cc1c[nH]c2ccccc12)C(=O)N[C@@H](Cc1c[nH]c2ccccc12)C(N)=O` are 67 µM and 19 µM.
On the same counts, the results for `NCCCC[C@H](NC(=O)[C@H](CSSC[C@H](NC(=O)[C@@H](N)Cc1c[nH]cn1)C(=O)N[C@@H](CCCCN)C(=O)N[C@@H](Cc1ccccc1)C(=O)N[C@@H](Cc1c[nH]c2ccccc12)C(=O)N[C@@H](Cc1c[nH]c2ccccc12)C(N)=O)NC(=O)[C@@H](N)Cc1c[nH]cn1)C(=O)N[C@@H](Cc1ccccc1)C(=O)N[C@@H](Cc1c[nH]c2ccccc12)C(=O)N[C@@H](Cc1c[nH]c2ccccc12)C(N)=O` (I: H-HCKFWW-NH2 / II: H-HCKFWW-NH2; disulfide I:2-II:2) are 81 µM and 58 µM.
